Measured values of several laboratories.
Target: Glycogen synthase kinase-3 alpha (GSK3A, Homo sapiens, UniProt P49840)

SMILES	read-out	action	method	concentration	quantity	result
C#Cc1n[nH]c2c(-c3cn([C@@H](C)c4ccccn4)c(=O)[nH]c3=O)cc(F)cc12	enzyme activity	inhibitor		0.1 µM	inhibition	-0.2%
Cc1nn(C)cc1-c1nc2c(N3CCN(Cc4ccc(Cl)cc4)CC3)c(Cl)cnc2[nH]1	binding		competition with immobilised ligand	1 µM	remaining binding	100%
O=c1[nH]c2ccccc2n1C1CCN(Cc2ccc(-c3[nH]c4cc5ncnc5cc4nc3-c3ccccc3)cc2)CC1	cell-free assay			0.5 µM	remaining signal	100%
Cn1cc(-c2cc(F)cc(N3CCn4c(cc5c4CCCC5)C3=O)c2CO)cc(Nc2ccc(N3CCN(C4COC4)CC3)cn2)c1=O	enzyme activity	inhibitor		0.1 µM	inhibition	19%
COc1ncccc1-c1cnn2ccc(N3CCN(C(=O)OC(C)C)CC3)nc12	binding		competition with immobilised ligand	1 µM	remaining binding	100%
Cn1cncc1[C@@](O)(COc1ccc(C#N)cc1-c1ccc(OC(F)(F)F)cc1)c1ccc(C#N)cc1	cell-free assay		competition with immobilised ligand	1 µM	remaining binding	100%
Nc1ncc(-c2nc(N3CCOCC3)nc(N3CCOCC3)n2)c(C(F)F)n1	binding		competition with immobilised ligand	10 µM	remaining binding	91%
Cn1cc(-c2cccc(N3CCc4c(sc5c4CC(C)(C)C5)C3=O)c2CO)cc(Nc2ccncn2)c1=O	enzyme activity	inhibitor		1 µM	inhibition	4%
C#Cc1n[nH]c2c(-c3cn([C@@H](C)c4ccccc4)c(=O)[nH]c3=O)cc(F)cc12	enzyme activity	inhibitor		0.1 µM	inhibition	-1.9%
